Measured values published in ChEMBL document CHEMBL1828576, “Synthesis of new six- and seven-membered 1-N-iminosugars as promising glycosidase inhibitors” (Bioorg Med Chem, 2011).
Activity calls are given as the source filed them. The calls are words filed in the database; no cut-off is given here.

Experiments:
Canavalia ensiformis [1] = experiment: Inhibition of jack bean N-acetyl-beta-D-glucosaminidase assessed as p-nitrophenol release at 1 mM pre-incubated for 1 hr by spectrometric analysis
Method in brief: (§1)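 Each enzyme was pre-incubated with inhibitor (10 µM to 1000 µM) at its optimal pH for 1 h at 37 °C. Hydrolysis was initiated with 2 mM p-nitrophenyl glycopyranoside substrate prepared in 0.025 M citrate, pH 4.0, and quenched with 0.05 M borate, pH 9.8. p-Nitrophenol was read at 405 nm, with controls lacking inhibitor run in parallel. Ki and mode of inhibition were derived from Lineweaver–Burk plots.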

Canavalia ensiformis [2] = experiment: Inhibition of jack bean N-acetyl-beta-D-glucosaminidase assessed as p-nitrophenol release at 1 mM pre-incubated for 1 hr by Lineweaver-Burk plot analysis; method in brief: as §1
Canavalia ensiformis [3] = experiment: Inhibition of jack bean alpha-mannosidase assessed as residual hydrolysis of p-nitrophenyl-alpha-D-mannopyranoside at 1 mM pre-incubated for 1 hr by Lineweaver-Burk plot analysis; method in brief: as §1
Prunus dulcis [4] = experiment: Inhibition of almond seed beta-glucosidase assessed as residual hydrolysis of p-nitrophenyl-beta-D-glucopyranoside at 1 mM pre-incubated for 1 hr by Lineweaver-Burk plot analysis; method in brief: as §1
Geobacillus toebii [5] = experiment: Competitive inhibition of Geobacillus toebii BK1 alpha-galactosidase assessed as residual hydrolysis of p-nitrophenyl-alpha-D-galactopyranoside pre-incubated for 1 hr by Lineweaver-Burk plot analysis
Method in brief: (§2)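 The enzyme was pre-incubated with inhibitor (10 µM to 1000 µM) for 1 h at 60 °C at the enzyme's optimal pH. The reaction was started with 2 mM p-nitrophenyl glycopyranoside made up in 0.025 M citrate buffer, pH 4.0. It was stopped with 0.05 M borate buffer, pH 9.8, and released p-nitrophenol was read at 405 nm against inhibitor-free controls. Ki and inhibition type came from Lineweaver–Burk plots.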

[6] = Inhibition of Geobacillus toebii BK1 alpha-galactosidase assessed as residual hydrolysis of p-nitrophenyl-alpha-D-galactopyranoside pre-incubated for 1 hr by spectrometric analysis; method in brief: as §2
[7] = Inhibition of Geobacillus toebii BK1 alpha-galactosidase assessed as residual hydrolysis of p-nitrophenyl-alpha-D-galactopyranoside pre-incubated for 1 hr by Lineweaver-Burk plot analysis; method in brief: as §2
Saccharomyces cerevisiae = experiment: Inhibition of baker's yeast alpha-glucosidase assessed as residual hydrolysis of p-nitrophenyl-alpha-D-glucopyranoside at 1 mM pre-incubated for 1 hr by Lineweaver-Burk plot analysis; method in brief: as §1
Prunus dulcis [8] = experiment: Inhibition of almond seed beta-galactosidase assessed as residual hydrolysis of p-nitrophenyl-beta-D-galactopyranoside at 1 mM pre-incubated for 1 hr by Lineweaver-Burk plot analysis; method in brief: as §1
[9] = Inhibition of sweet almond beta-glucosidase; design: species or system Prunus dulcis; method in brief: as §1
[10] = Inhibition of baker's yeast alpha-glucosidase assessed as residual hydrolysis of p-nitrophenyl-alpha-D-glucopyranoside pre-incubated for 1 hr by Lineweaver-Burk plot analysis; design: species or system Saccharomyces cerevisiae; method in brief: as §1
Geobacillus toebii [11] = experiment: Inhibition of Geobacillus toebii BK1 alpha-galactosidase assessed as residual hydrolysis of p-nitrophenyl-alpha-D-galactopyranoside at 1 mM pre-incubated for 1 hr by Lineweaver-Burk plot analysis; method in brief: as §2
[12] = Inhibition of baker's yeast alpha-glucosidase assessed as residual hydrolysis of p-nitrophenyl-alpha-D-glucopyranoside pre-incubated for 1 hr by spectrometric analysis; design: species or system Saccharomyces cerevisiae; method in brief: as §1

SMILES	inhibition (Canavalia ensiformis [1])	inhibition (Canavalia ensiformis [2])	inhibition (Canavalia ensiformis [3])	inhibition (Prunus dulcis [4])	inhibition (Geobacillus toebii [5])	IC50 [6]	Ki [7]	inhibition (Saccharomyces cerevisiae)	inhibition (Prunus dulcis [8])	Ki [9]	Ki [10]	inhibition (Geobacillus toebii [11])	IC50 [12]
CN1C[C@@H](CCO)[C@@H](O)[C@H](O)C1	< 50%	inactive	inactive	inactive	Active	50 µM	54 µM	inactive	inactive	–	–	–	–
OCC[C@@H]1CNC[C@@H](O)[C@@H]1O	< 50%	inactive	inactive	inactive	Active	65 µM	66 µM	inactive	inactive	–	–	–	–
OC[C@H]1CNC[C@@H](O)[C@@H]1O [AFEGOSTAT]	–	–	–	–	–	–	–	–	–	0.11 µM	–	–	–
OCC[C@@H]1CNC[C@H](O)[C@@H](O)[C@@H]1O	< 50%	inactive	inactive	inactive	–	–	–	–	inactive	–	131 µM	inactive	675 µM
